Data taken from ChEMBL document CHEMBL1811844, “Design, synthesis, and biological evaluation of triazolo-pyrimidine derivatives as novel inhibitors of hepatitis B virus surface antigen (HBsAg) secretion” (J Med Chem, 2011).

Experiments:
Assay type in all cases: ADME, organism-based
Settings in all cases: in vivo
Rattus norvegicus [1] = assay: Cmax in fasted Sprague-Dawley rat plasma at 25 mg/kg, po after 6 hrs by LC/MS/MS analysis; design: dose 25 mg/kg, route oral
Procedure, shortened: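 Male rats, 3 per treatment, fitted with jugular vein cannulae two days before dosing and fasted 12 h (water allowed). Compound given by gavage at 25 mg/kg, formulated at 2 mg/mL in 1:1 NMP:Solutol HS15 diluted with saline. Blood taken predose and at 5, 15, 30 min, 1, 3 and 6 h. Plasma quantified by LC/MS against an 8-point standard curve; Cmax calculated by standard methods.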

Rattus norvegicus [2] = assay: Half life in fasted Sprague-Dawley rat plasma at 5 mg/kg, iv by LC/MS/MS analysis; design: dose 5 mg/kg, route intravenous
Procedure, shortened: (§1)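 Male Sprague-Dawley rats, 3 per treatment, carried jugular cannulae and were fasted 12 h with water. Compound was formulated at 2 mg/mL in 1:1 NMP:Solutol HS15 diluted with saline. Dosing was 5 mg/kg iv or 25 mg/kg oral gavage. Blood was drawn predose and at 5, 15, 30 min, 1, 3 and 6 h. Plasma was quantified by LC-MS/MS against an 8-point standard curve.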

Rattus norvegicus [3] = assay: Volume of distribution at steady state in fasted Sprague-Dawley rat at 5 mg/kg, iv by LC/MS/MS analysis; design: dose 5 mg/kg, route intravenous; procedure, shortened: as §1
Rattus norvegicus [4] = assay: Oral bioavailability in fasted Sprague-Dawley rat at 25 mg/kg after 6 hrs by LC/MS/MS analysis; procedure, shortened: as §1
Rattus norvegicus [5] = assay: Total body clearance in fasted Sprague-Dawley rat at 5 mg/kg, iv by LC/MS/MS analysis; design: dose 5 mg/kg, route intravenous; procedure, shortened: as §1

Cmax (Rattus norvegicus [1]): 1937 ng/mL
t1/2 (Rattus norvegicus [2]): 2.4 h
Vdss (Rattus norvegicus [3]): 2.6 L/kg
F (Rattus norvegicus [4]): 42%
CL (Rattus norvegicus [5]): 17 mL/min/kg
SMILES: Fc1cccc(F)c1C1C=C(c2ccc(Cl)cc2)Nc2ncnn21 (stereo not given)
